In ChEMBL document CHEMBL4680166, “Dual-functional conjugates improving cancer immunochemotherapy by inhibiting tubulin polymerization and indoleamine-2,3-dioxygenase” (Eur J Med Chem, 2020):
Activity calls are given as the source filed them. The rule behind the calls is not given here.

Tests used:
HeLa [1] = experiment: Antitumor activity against human HeLa cells xenografted in BALB/c mouse assessed as inhibition of tumor volume at 30 mg/kg/day, iv administered for 21 days by caliper analysis; format: functional; conditions: 504 h, time 21 day
Summary of the method: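 Male BALB/c nude mice, five weeks old, 18-22 g. Inoculated subcutaneously in the right armpit with 1 × 10⁷ HeLa cells/0.1 mL. At 120-150 mm³, randomized to four groups of five. Once-daily tail-vein injection for 21 days in Tween 80/physiological saline; controls received saline. Tumor volume measured every 2 days by caliper, V = AB²/2.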

Tubulin (Homo sapiens) = Tubulin (Homo sapiens) (UniProt P68371+Q9H4B7+P0DPH7+P68366+Q13509+Q71U36+P04350+Q3ZCM7+P07437+P68363+Q9BQE3+Q6PEY2+Q13885+Q9BVA1+Q9BUF5); experiment: Inhibition of tubulin polymerization in human HeLa cells assessed as disruption of microtubule network organization measured after 24 hrs by DAPI staining based immunofluorescence method; format: cell-based; conditions: dose 0.1-0.5 µM
Summary of the method: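 HeLa cells in six-well plates were treated 24 h. Fixed in 4% paraformaldehyde (37 °C, 15 min), permeabilised with 0.5% Triton X-100 and blocked with 10% goat serum. Incubated with α-tubulin primary antibody overnight, then fluorescent secondary antibody 1 h, with DAPI for nuclei. Imaged by confocal microscopy.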

HeLa [2] = experiment: Induction of apoptosis in human HeLa cells assessed as early apoptotic cells at 0.5 uM measured after 24 hrs by Annexin-V-FITC and PI staining based flow cytometry (reference value: 2.58%); format: functional
Summary of the method: (§1)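 HeLa cells were treated 24 h, washed twice in PBS and resuspended in binding buffer. Stained with annexin V-FITC and PI for 30 min in the dark at room temperature, then analysed by flow cytometry.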

HeLa [3] = experiment: Potency index, ratio of CA-4 IC50 to test compound IC50 for anticancer activity against human HeLa cells after 72 hrs by MTT assay; format: functional
A549 = experiment: Anticancer activity against human A549 cells assessed as inhibition of cell proliferation measured after 72 hrs by MTT assay; format: functional, cell-based; conditions: A549, 72 h
Summary of the method: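 Cells (A549, PC-3, HeLa, HUVEC) grown in DMEM with 10% FBS at 37 °C, 5% CO₂. Seeded at 5 × 10⁴ cells/well and allowed 24 h to attach, then exposed 72 h to a concentration series from DMSO stocks. MTT was added for 4 h and formazan dissolved in DMSO, read at 490 nm. Survival taken relative to untreated control. IC50 by Bliss method, three repeats.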

[4] = Toxicity in BALB/c nude mouse transfected with human HeLa cells assessed as spleen damage at 30 mg/kg/day, iv for 21 days by H&E staining based immunohistochemistry; format: organism-based; conditions: in vivo, 504 h, time 21 day
Summary of the method: (§2)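 HeLa xenografts were grown s.c. in male BALB/c nude mice, which received i.v. tail-vein doses once daily for 21 days in Tween 80/saline vehicle, with saline controls. After 3 weeks the mice were sacrificed. Organs from one mouse per group were fixed in 4% paraformaldehyde, paraffin-embedded and sectioned. Sections were dewaxed, stained with Harris hematoxylin and eosin-phloxine, and examined microscopically for histopathologic changes.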

HeLa [5] = experiment: Induction of apoptosis in human HeLa cells assessed as mitochondrial membrane potential dissipation by measuring increase in green fluorescence intensity at 0.5 uM incubated for 24 hrs by JC-1 staining based fluorescence microscopic analysis; format: functional, cell-based
HeLa [6] = experiment: Induction of cell cycle arrest in human HeLa cells assessed as accumulation at S phase at 0.5 uM measured after 24 hrs by propidium iodide/RNAse staining based flow cytometry (reference value: 27.8%); format: functional
HeLa [7] = experiment: Induction of cell cycle arrest in human HeLa cells assessed as accumulation at G1 phase at 0.5 uM measured after 24 hrs by propidium iodide/RNAse staining based flow cytometry (reference value: 61.5%); format: functional
HeLa [8] = experiment: Induction of apoptosis in human HeLa cells assessed as necrotic cells at 0.5 uM measured after 24 hrs by Annexin-V-FITC and PI staining based flow cytometry (reference value: 0.956%); format: functional; summary of the method: as §1
HeLa [9] = experiment: Inhibition of IDO1 expression in hIFNgamma-stimulated human HeLa cells assessed as decrease in kynurenine production at 0.1 uM measured after 48 hrs by reverse-phase HPLC analysis; format: functional
Summary of the method: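 HeLa cells were given fresh L-tryptophan-containing medium with hIFN-γ (25 ng/mL) plus compound for 48 h. Collected cells were treated with 20% trichloroacetic acid and centrifuged. Supernatant analysed by reversed-phase HPLC (ODS column, acetonitrile/water, 1.0 mL/min, […]).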

[10] = Toxicity in BALB/c nude mouse transfected with human HeLa cells assessed as lung damage at 30 mg/kg/day, iv for 21 days by H&E staining based immunohistochemistry; format: organism-based; conditions: in vivo, 504 h, time 21 day; summary of the method: as §2
HeLa [11] = experiment: Induction of intracellular reactive oxygen species generation in human HeLa cells at 0.5 uM measured after 24 hrs by DCFH-DA staining based flow cytometry relative to CA-4; format: functional
HeLa [12] = experiment: Induction of apoptosis in human HeLa cells assessed as upregulation of PARP protein expression at 0.5 uM measured after 24 hrs by western blot analysis; format: functional, cell-based
Summary of the method: (§3)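 HeLa cells were treated 24 h at 37 °C and lysed in buffer containing PMSF. Protein quantified by BCA, equal amounts separated by SDS-PAGE and transferred to nitrocellulose. Blocked in 5% milk, primary antibodies overnight at 4 °C, peroxidase secondary 2 h at 25 °C. Detection by chemiluminescence, β-actin as loading control.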

HeLa [13] = experiment: Inhibition of IDO1 expression in hIFNgamma-stimulated human HeLa cells at 0.5 uM measured after 24 hrs by western blot assay; format: functional; summary of the method: as §3
[14] = Toxicity in BALB/c nude mouse […] with human HeLa cells assessed as body weight changes at 15 mg/kg/day, iv for 21 days; format: organism-based; conditions: in vivo, 504 h, time 21 day
HeLa [15] = experiment: Induction of intracellular reactive oxygen species generation in human HeLa cells at 0.5 uM measured after 24 hrs by DCFH-DA staining based flow cytometry (reference value: 6.47%); format: functional
HeLa [16] = experiment: Induction of apoptosis in human HeLa cells assessed as viable cells at 0.5 uM measured after 24 hrs by Annexin-V-FITC and PI staining based flow cytometry (reference value: 96.3%); format: functional; conditions: read-out: Activity; summary of the method: as §1
HeLa [17] = experiment: Induction of apoptosis in human HeLa cells assessed as late apoptotic cells at 0.5 uM measured after 24 hrs by Annexin-V-FITC and PI staining based flow cytometry (reference value: 0.199%); format: functional; summary of the method: as §1
HeLa [18] = experiment: Induction of cell cycle arrest in human HeLa cells assessed as accumulation at G2/M phase at 0.5 uM measured after 24 hrs by propidium iodide/RNAse staining based flow cytometry (reference value: 10.7%); format: functional
[19] = Toxicity in BALB/c nude mouse transfected with human HeLa cells assessed as spleen damage at 15 mg/kg/day, iv for 21 days by H&E staining based immunohistochemistry; format: organism-based; conditions: in vivo, 504 h, time 21 day
Summary of the method: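 After 3 weeks of daily iv dosing of HeLa-xenografted nude mice, organs were taken from one mouse per group. Fixed in 4% paraformaldehyde, paraffin-embedded and sectioned. Stained with Harris hematoxylin and eosin-phloxine, then examined microscopically for histopathology.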

HeLa [20] = experiment: Induction of apoptosis in human HeLa cells assessed as cell membrane integrity loss, chromatin condensation and apoptotic body formation by measuring reduction in green fluorescence intensity at 0.5 uM measured after 24 hrs by AO/EB dual staining based fluorescence microscopy; format: functional

inhibition (Tubulin (Homo sapiens)): Dose-dependent effect
IC50 (A549): 220 nM
Structure (SMILES): COc1ccc(/C=C\c2cc(OC)c(OC)c(OC)c2)cc1OC(=O)c1cccc(Cn2cc(CCOC(=O)[C@H](N)Cc3cn(C)c4ccccc34)nn2)c1
inhibition in vivo at 30 mg/kg/day (HeLa [1]): 65.8%
Activity (HeLa [2]): 41.1%
fold change (FC) (HeLa [3]): 3
Activity [4]: Non-Toxic
Activity (HeLa [5]): Active
Activity (HeLa [6]): 17.05%
Activity (HeLa [7]): 6.69%
Activity (HeLa [8]): 0.637%
inhibition (HeLa [9]): Active
Activity [10]: Non-Toxic
fold change (FC) (HeLa [11]): 2.3
Activity (HeLa [12]): Active
inhibition (HeLa [13]): Active
Activity [14]: Non-Toxic
Activity (HeLa [15]): 49.7%
viability at 0.5 µM (HeLa [16]): 47.3%
Activity (HeLa [17]): 11%
Activity (HeLa [18]): 76.27%
Activity [19]: Non-Toxic
Activity (HeLa [20]): Active
